From ChEMBL document CHEMBL1221221, “Discovering chemical modifiers of oncogene-regulated hematopoietic differentiation” (Nat Chem Biol, 2009) come the findings set out here.

Molecules are shown by their SMILES. The source made the active and inactive calls. The calls are words filed in the database; no cut-off is given here.

The species entered for data set [1] is Danio rerio. The data set is described as follows: Inhibition of COX2-mediated decrease in gata1 expression in heterozygous transgenic zebrafish embryo assessed as restoration of gata1 level at 25 uM by in-situ hybridization analysis. The gist of the method: (§1)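 Heterozygous Tg(hsp:AML1-ETO) embryos from homozygous × wild-type crosses. Compound added in DMSO 1 h before heat treatment at 39−40 °C for 1 h at 16−18 hpf. Embryos fixed 90 min after heat treatment, then whole-mount in situ hybridization for gata1 in posterior blood islands. Scored as counts of embryos showing the phenotype. DMSO vehicle control; unheated transgenic embryos for comparison.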

Data set [2] is filed under the species Danio rerio. The data set can be described thus: Inhibition of COX2 in heat-stimulated heterozygous transgenic zebrafish embryo assessed as MPO-positive granulocytic cell accumulation at 25 uM by in situ hybridization analysis in presence of PGE2. The gist of the method: (§2)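 Heterozygous Tg(hsp:AML1-ETO) embryos given heat treatment at 39−40 °C for 1 h at 16−18 hpf. Compound added in DMSO right at the end of heat treatment, with or without PGE2 (20 μM). Embryos fixed at 36−40 hpf for mpo in situ hybridization of granulocytic cells. Scored as counts of embryos showing the phenotype; unheated transgenic embryos also tested.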

The species named for data set [3] is Danio rerio. The data set can be described thus: Inhibition of COX2 in heterozygous transgenic zebrafish embryo assessed as MPO-positive granulocytic cell accumulation at 25 uM by in situ hybridization analysis. The gist of the method: as §2
The species entered for data set [4] is Danio rerio. The data set is described as follows: Inhibition of COX2 in heat-stimulated heterozygous transgenic zebrafish embryo assessed as MPO-positive granulocytic cell accumulation at 25 uM by in situ hybridization analysis. In outline:
as §2

The species named for data set [5] is Danio rerio. The data set can be described thus: Inhibition of COX2-mediated decrease in gata1 expression in heat-stimulated heterozygous transgenic zebrafish embryo assessed as restoration of gata1 level at 25 uM by in-situ hybridization analysis. The gist of the method: as §1
The species entered for data set [6] is Danio rerio. The data set can be described thus: Induction of AML1-ETO protein translation in 37 degC heat-stimulated heterozygous transgenic zebrafish assessed as phenotype appearance after 1 hr by in-situ hybridization analysis. Type of data set: functional, organism-based.
Data set [7] is filed under the species Danio rerio. The data set is described as follows: Effect on scl gene expression in wild type zebrafish embryo at 20 uM treated 14 hrs post fertilization by in-situ hybridization analysis. The class given is functional, organism-based.
The species entered for data set [8] is Danio rerio. The data set is described as follows: Upregulation of MPO gene expression in 39 to 40 degC heat-stimulated heterozygous transgenic zebrafish embryo after 1 hr by in-situ hybridization analysis. Type of data set: functional, organism-based.
The species named for data set [9] is Danio rerio. The data set can be described thus: Induction of MPO-positive granulocytic cell accumulation in heat-stimulated heterozygous transgenic zebrafish embryo. Type of data set: functional, organism-based.
The species named for data set [10] is Danio rerio. The data set is described as follows: Induction of AML1-ETO protein translation in 39 to 40 degC heat-stimulated heterozygous transgenic zebrafish assessed as phenotype appearance after 1 hr by in-situ hybridization analysis. Type of data set: functional, organism-based.
For data set [11], the species on record is Danio rerio. The data set can be described thus: Downregulation of gata1 gene expression in 39 to 40 degC heat-stimulated heterozygous transgenic zebrafish embryo after 1 hr by in-situ hybridization analysis. The class given is functional, organism-based.
Data set [12] is filed under the species Danio rerio. The data set is described as follows: Effect on l-plastin gene expression in wild type zebrafish embryo at 20 uM treated 14 hrs post fertilization by in-situ hybridization analysis. The class given is functional, organism-based.
Data set [13] is filed under the species Danio rerio. The data set is described as follows: Effect on gata1 gene expression in wild type zebrafish embryo at 20 uM treated 14 hrs post fertilization by in-situ hybridization analysis. Type of data set: functional, organism-based.
Data set [14] is filed under the species Danio rerio. The data set can be described thus: Effect on MPO gene expression in wild type zebrafish embryo at 20 uM treated 14 hrs post fertilization by in-situ hybridization analysis. Type of data set: functional, organism-based.
The species entered for data set [15] is Danio rerio. The data set is described as follows: Inhibition of heat-induced AML1-ETO protein expression in heterozygous transgenic zebrafish embryo at 0.15 uM by Western blot analysis. The class given is functional, organism-based. In outline:
(§3)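 Heterozygous Tg(hsp:AML1-ETO) embryos, bred from homozygous transgenic × wild-type crosses, were heat-treated at 39−40 °C for 1 h to induce AE. Lysates were Western blotted with anti-AML1 antibody for AE and also probed for Hsp70, with Akt as the loading reference. Controls were DMSO vehicle, heat-treated wild-type embryos, and unheated transgenic embryos.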

Data set [16] is filed under the species Danio rerio. The data set is described as follows: Inhibition of Hsp70 expression in heterozygous transgenic zebrafish embryo at 0.15 uM by Western blot analysis. The class given is functional, organism-based. The gist of the method:
as §3

Data set [17] is filed under the species Danio rerio. The data set is described as follows: Inhibition of AML1-ETO protein translation in heterozygous transgenic zebrafish assessed as suppression of phenotype appearance. The class given is functional, organism-based. The gist of the method:
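Heterozygous Tg(hsp:AML1-ETO) embryos were dechorionated with pronase at 12−16 hpf and kept in E3 buffer, five per well. Compound was added at 20 μM final. One hour later, AE expression was induced by heat shock at 40 °C for 1 h, followed by 90 min at 28.5 °C. Embryos were then fixed and gata1 in situ hybridization was scored in the posterior blood islands.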

The species entered for data set [18] is Danio rerio. The data set can be described thus: Inhibition of heat-induced AML1-ETO protein expression in heterozygous transgenic zebrafish embryo by Western blot analysis. The class given is functional, organism-based. The gist of the method:
as §3
(In general: A western blot detects proteins with antibodies after separation by electrophoresis.)

The target in data set [19] is Glycogen synthase kinase 3 beta (Danio rerio) (UniProt Q9YH60). The data set can be described thus: Inhibition of GSK-3-beta-mediated activation of […] signaling in heat-stimulated heterozygous transgenic zebrafish embryo assessed as upregulation of MPO gene expression at 0.5 uM by in-situ hybridization analysis. In outline: (§4)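 Heterozygous Tg(hsp:AML1-ETO) embryos exposed to the GSK-3β inhibitor from 14 hpf, after gastrulation, then given a mild heat treatment (37 °C, 1 h) or none. DMSO vehicle control. In situ hybridization for gata1 or mpo. Scored as numbers of embryos showing gata1 downregulation or mpo upregulation.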
Chain of Glycogen synthase kinase 3 beta (Danio rerio) (Q9YH60 as listed by the source): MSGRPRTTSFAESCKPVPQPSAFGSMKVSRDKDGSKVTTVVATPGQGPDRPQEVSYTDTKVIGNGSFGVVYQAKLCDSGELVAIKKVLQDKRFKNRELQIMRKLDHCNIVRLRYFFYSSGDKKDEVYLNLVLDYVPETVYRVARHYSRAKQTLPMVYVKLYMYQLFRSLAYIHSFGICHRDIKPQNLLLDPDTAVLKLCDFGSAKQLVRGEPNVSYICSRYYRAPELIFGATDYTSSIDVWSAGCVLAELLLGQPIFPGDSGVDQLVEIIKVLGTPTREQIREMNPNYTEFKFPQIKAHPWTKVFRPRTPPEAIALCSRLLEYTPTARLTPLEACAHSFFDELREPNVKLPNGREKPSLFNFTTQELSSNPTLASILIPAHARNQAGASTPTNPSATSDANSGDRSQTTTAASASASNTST

Data set [20] has the same target. The data set is described as follows: Inhibition of GSK-3-beta-mediated activation of […] signaling in heterozygous transgenic zebrafish embryo assessed as effect on gata1 gene expression at 0.5 uM by in-situ hybridization analysis. In outline: as §4
The target is the same in data set [21]. The data set is described as follows: Inhibition of GSK-3-beta-mediated activation of […] signaling in heat-stimulated heterozygous transgenic zebrafish embryo assessed as down-regulation of gata1 gene expression at 0.5 uM by in-situ hybridization analysis. The gist of the method: as §4
Data set [22] has the same target. The data set is described as follows: Inhibition of GSK-3-beta-mediated activation of […] signaling in heterozygous transgenic zebrafish embryo assessed as effect on MPO gene expression at 0.5 uM by in-situ hybridization analysis. In outline: as §4
The species entered for data set [23] is Danio rerio. The data set is described as follows: Effect on gross morphology of heterozygous transgenic zebrafish embryo at 0.5 uM. Type of data set: ADME, organism-based. The settings on record: in vivo.
The species entered for data set [24] is Danio rerio. The data set is described as follows: Inhibition of heat-induced AML1-ETO protein expression in heterozygous transgenic zebrafish embryo at 0.5 uM by Western blot analysis. Type of data set: functional, organism-based. In outline:
(§5)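 Heterozygous Tg(hsp:AML1-ETO) embryos treated with compound or DMSO and heat-treated to induce transgene expression. Lysates examined by Western blot with anti-AML1 antibody for AML1-ETO, and also probed for Hsp70. Akt used as loading reference. Controls were heat-treated wild-type embryos and unheated transgenic embryos.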

Data set [25] is filed under the species Danio rerio. The data set can be described thus: Inhibition of Hsp70 expression in heterozygous transgenic zebrafish embryo at 0.5 uM by Western blot analysis. The class given is functional, organism-based. The gist of the method: as §5
Data set [26] is filed under the species Danio rerio. The data set is described as follows: Inhibition of COX2 in heterozygous transgenic zebrafish embryo assessed as MPO-positive granulocytic cell accumulation at 20 uM by in situ hybridization analysis. The gist of the method:
as §2

The species entered for data set [27] is Danio rerio. The data set can be described thus: Inhibition of COX2 in heat-stimulated heterozygous transgenic zebrafish embryo assessed as MPO-positive granulocytic cell accumulation at 20 uM by in situ hybridization analysis in presence of PGE2. In outline: as §2
Data set [28] is filed under the species Danio rerio. The data set is described as follows: Inhibition of COX2 in heat-stimulated heterozygous transgenic zebrafish embryo assessed as MPO-positive granulocytic cell accumulation at 20 uM by in situ hybridization analysis. In outline: as §2
The species entered for data set [29] is Danio rerio. The data set is described as follows: Inhibition of COX2-mediated decrease in gata1 expression in heterozygous transgenic zebrafish embryo assessed as restoration of gata1 level at 20 uM by in-situ hybridization analysis. In outline: as §1
The species entered for data set [30] is Danio rerio. The data set can be described thus: Inhibition of COX2-mediated decrease in gata1 expression in heat-stimulated heterozygous transgenic zebrafish embryo assessed as restoration of gata1 level at 20 uM by in-situ hybridization analysis. The gist of the method: as §1
The species named for data set [31] is Danio rerio. Particulars: 40 uM.
For data set [32], the species on record is Danio rerio. The settings on record: 40 uM. The source holds these as a separate data set.
The species named for data set [33] is Danio rerio. The settings on record: 40 uM. The source holds these as a separate data set.
The species named for data set [34] is Danio rerio. Particulars: 40 uM. The source holds these as a separate data set.

Consider `CS(=O)(=O)Nc1ccc([N+](=O)[O-])cc1OC1CCCCC1`, for which the inhibition entry in the data set filed under Danio rerio [1], in the data set listed under Danio rerio [2] and in the data set listed under Danio rerio [3] was “inactive” throughout. Besides, the inhibition entry in the data set listed under Danio rerio [4] and in the data set filed under Danio rerio [5] was “Active” in each case.
As for `CCCCC[C@H](O)/C=C/[C@H]1[C@H](O)CC(=O)[C@@H]1C/C=C\CCCC(=O)O`, the inhibition entry in the data set filed under Danio rerio [6] is “Active”. Further, the result in the data set listed under Danio rerio [7], in the data set listed under Danio rerio [12], in the data set filed under Danio rerio [13] and in the data set filed under Danio rerio [14] was inactive. Also, the inhibition entry in the data set listed under Danio rerio [8] and in the data set listed under Danio rerio [11] was “inactive” throughout. Also, the result in the data set listed under Danio rerio [9] and in the data set listed under Danio rerio [10] was Active.
On to `C=C(C)[C@H]1Cc2c(ccc3c2O[C@@H]2COc4cc(OC)c(OC)cc4[C@@H]2C3=O)O1`, for which the inhibition entry in the data set filed under Danio rerio [15] and in the data set filed under Danio rerio [16] was “Active” each time.
Regarding `C[C@@H]1C[C@@H]([C@H](O)CC2CC(=O)NC(=O)C2)C(=O)[C@@H](C)C1`, the Imax entry in the data set listed under Danio rerio [17] is “Active”. Further, the inhibition result in the data set filed under Danio rerio [16] was “Active”.
Take `Oc1ccc(Cl)cc1Cc1cc(Cl)ccc1O`: in the data set listed under Danio rerio [18], the “inhibition of AML1-ETO protein expression (active/not active)” value (“inhibition … (active/not active)” for short) was “Active”.
Regarding `COc1ccc2c(c1)O[C@@H]1COc3cc(OC)c(OC)cc3[C@@H]1C2=O`, the “inhibition … (active/not active)” value in the data set filed under Danio rerio [18] was “Active”.
As to `Oc1c(Cl)cc(Cl)cc1Sc1cc(Cl)cc(Cl)c1O`, the “inhibition … (active/not active)” value in the data set listed under Danio rerio [18] was “Active”.
In the case of `O=C1Nc2cc(Br)ccc2/C1=C1/Nc2ccccc2/C1=N\O` [6BIO], the inhibition result in data set [19], in data set [20], in data set [21] and in data set [22] was “Active” in each case. Besides, in the data set filed under Danio rerio [23], the Activity result is reported as “Toxic”.
`CC(/C=C/C(=O)NO)=C\[C@@H](C)C(=O)c1ccc(N(C)C)cc1`: the inhibition entry in the data set filed under Danio rerio [24] and in the data set filed under Danio rerio [25] was “inactive” throughout.
`O=c1oc2ccccc2c(O)c1Cc1c(O)c2ccccc2oc1=O`: in the data set filed under Danio rerio [18], the “inhibition … (active/not active)” value was “inactive”.
With `COc1ccc2c(c1)c(CC(=O)O)c(C)n2C(=O)c1ccc(Cl)cc1`, the inhibition entry in the data set listed under Danio rerio [26], in the data set filed under Danio rerio [27] and in the data set filed under Danio rerio [29] was “inactive” throughout. The inhibition result in the data set listed under Danio rerio [28] and in the data set listed under Danio rerio [30] was “Active” each time.
As for `CS(=O)(=O)Nc1ccc([N+](=O)[O-])cc1Oc1ccccc1`, the inhibition result in the data set listed under Danio rerio [31], in the data set listed under Danio rerio [32], in the data set filed under Danio rerio [33], in the data set filed under Danio rerio [24] and in the data set filed under Danio rerio [25] was “inactive” in each case. Also, the inhibition result in the data set listed under Danio rerio [34] was “Active”.
